Bioassay records from PubChem.
Wee1 stabilizer – inhibitors of human Wee1 degradation. P30291. reporter increase, % at 5 µM. HeLa Luc-Wee1K328M stability, luciferase luminescence; 100% = proteasome inhibitor MG132 effect. hit rate 1.2% among 220,000;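 active = activation above the mean of all tested compounds plus 3 SD, set per screening run, cut at about 8.8% in these data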;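 also: cells exposed to compound for 20 h before luminescence read; 0% = DMSO alone and 100% = MG132 at 30 µM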
Runt-CBFb FRET – Runt domain-CBFb interaction inhibition | hit rate 0.46% among 220,000 | inhibition, % at 20 µM | Q01196+Q13951 | Cerulean-Runt/Venus-CBFb FRET ratio 530/480, 1 h;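 active = inhibition over about 50% at 20 µM in the single-dose screen, limit read from the data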;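 also: 0% = DMSO wells and 100% = excess unlabeled CBFb competitor control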
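Reagent – Venus-CBFb binding partner, 100 nM · Assay system – Cerulean-tagged RUNX1 Runt domain (FRET donor) fusion protein · Input – 100 nM per protein · Incubation – two 1 h room-temperature incubations shielded from light · Measured by – FRET fluorescence · Medium – Tris buffer pH 7.5 with salts and BSA · Benchmarks – unlabeled CBFb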
proKLK7 act – activates the human kallikrein-7 zymogen. P49862. purified proKLK7, EDANS-DABCYL substrate fluorescence; 100% is mature enzyme control, 0% vehicle. activation, % at 7 µM. hit rate 0.9% among 370,000. AID 652039;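 active = activation above the mean of all tested compounds plus 3 SD, computed per campaign excluding outliers beyond control limits, cut at about 13% in these data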
Target sequence (P49862 whole entry, looked up): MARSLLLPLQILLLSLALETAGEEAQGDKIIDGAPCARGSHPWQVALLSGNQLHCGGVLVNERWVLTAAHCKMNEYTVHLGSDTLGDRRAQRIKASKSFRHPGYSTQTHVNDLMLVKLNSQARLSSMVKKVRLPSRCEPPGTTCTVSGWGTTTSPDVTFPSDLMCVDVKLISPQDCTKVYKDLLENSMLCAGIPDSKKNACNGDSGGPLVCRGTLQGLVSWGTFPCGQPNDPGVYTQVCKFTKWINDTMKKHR
AI-2 QS modul – modulators of Vibrio harveyi AI-2 quorum sensing system; Vibrio harveyi JMH597 AI-2 luminescence/OD600 ratio, 9 h; hits give low values; strain lacks LuxN and CqsS sensors; 0 = neutral-control median; hit rate 0.4% among 300,000; activity change, % at 7.5 µM; AID 2094; in the data active = activity change below about -75%, passing the limit was not always enough; inconclusive = no clear call, values can overlap the other calls;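 also: luminescence divided by OD600 gain over 9 h not by final OD600 alone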
RanGTP-Impb inh – disruptors of Ran-importin-beta complex formation – biochemical, FRET, CFP-Ran, YFP-importin-beta, homogeneous, primary screen; cell-free CFP-Ran/YFP-importin-beta FRET ratio; inhibition, % (no concentration beside the values); hit rate 1.1% among 300,000;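 active = more than half of the replicate wells show a fall in the fluorescence ratio signal beyond about 16%, limit read from the data, passing the limit was not always enough; inconclusive = exactly half of the replicate wells pass the set limit; inactive = fewer than half of replicates pass the limit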;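 also: 0% = DMSO wells and 100% = Ran loaded with GDP instead of GTP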
Runt-SMMHC FRET – inhibitors of human RUNX1 Runt domain binding to CBFb-SMMHC; Cerulean-Runt/Venus-CBFb-SMMHC FRET ratio 530/480, 1 h; inhibition, % at 20 µM; hit rate 0.74% among 220,000;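 active = mean inhibition across duplicate retests at 20 µM reaching about 50%, limit read from the data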;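 also: 0% = DMSO wells and 100% = wells with excess untagged CBFb-SMMHC; inhibitors lower the FRET ratio by blocking Runt binding to CBFb-SMMHC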
An asterisk follows results filed as active; ? = inconclusive; / = no result given. Rows were chosen to be rich in hits. Some 2.9% of all compounds tested hit in one or more screens of this group.

SMILES	Wee1 stabilizer	Runt-CBFb FRET	proKLK7 act	AI-2 QS modul	RanGTP-Impb inh	Runt-SMMHC FRET
CC(=O)Nc1cccc(/C(C)=N/NC(=O)c2ccc(O)cc2)c1	10.1*	-0.5	-0.1	16.0	-1.8	-0.1
O=C1CC(N2CCN(S(=O)(=O)c3ccc(Cl)cc3)CC2)C(=O)N1CCc1ccccc1 (configuration not stated)	-3.4	-1.2	0.8	31.3	9.6	-1.9
CC(=O)N1CCc2c(sc(NC(=O)C3CCN(S(=O)(=O)c4cccs4)CC3)c2C(N)=O)C1	/	/	-0.1	47.8	?	/
N#CCSc1nnc(-c2ccccc2O)n1Cc1ccccc1	11.3*	-3.1	0.0	7.0	4.8	-2.0
COc1ccc(Nc2nc3c([nH]2)c(=O)[nH]c(=O)n3C)cc1	-0.8	2.7	0.1	21.9	1.5	0.1
COc1ccc(Oc2nccc(-c3ccc(F)cc3)c2C#N)cc1	11.9*	-1.4	0.0	15.8	5.4	-1.0
NC(=O)c1cc(N2C(=O)C=CC2=O)ccc1Cl	-1.5	-1.0	/	-82.2*	-6.2	-1.8
O=c1c(-c2ccc(Br)cc2)coc2c(CN3CCCCC3)c(O)ccc12	/	/	9.5	14.4	1.1	/
O=C(O)CCN1CCN(S(=O)(=O)c2ccc3ccccc3c2)CC1	/	/	0.1	27.6	2.0	/
COc1ccc(OC)c(CN2CCN(CC(=O)Nc3ccccc3C(=O)NC3CC3)CC2)c1	/	/	-0.8	/	/	/
O=C(Nc1ccc(S(=O)(=O)N2CCCCC2)cc1)C1CC1	/	/	-0.9	16.2	?	/
Oc1cc2ccccc2cc1-c1n[nH]c(=S)o1	8.9*	-3.5	-28.5	18.8	0.5	-18.4
COc1ccc(CC(=O)Nc2ccc(S(=O)(=O)Nc3cc(C)on3)cc2)cc1	-2.7	-0.5	-0.1	-91.9*	-3.1	-1.7
COc1ccc(-c2noc(CCCc3ccccc3)n2)cc1OC	-3.2	-4.2	0.2	12.4	26.1*	-4.6
CN(C(=O)c1ccccn1)c1nnc(-c2cnccn2)s1	-0.5	-3.7	9.4	7.6	5.7	3.2
COC(=O)C1=CN(Cc2ccc(OC)cc2)C=C(C(=O)OC)C1c1ccsc1	1.2	68.1*	-35.1	41.0	?	134.1*
CCCCNC(=O)C1(C)CCCCN1C(=O)c1ccc(OC)c(C(F)(F)F)c1 (configuration not stated)	/	/	-0.1	/	/	/
O=C(NCc1cccs1)c1ccccc1	-0.9	0.1	-0.3	9.2	0.8	-3.0
COc1ccc(-c2ccccc2NC(=O)C2CCCN(Cc3ccc(C)o3)C2)cc1 (configuration not stated)	/	/	0.2	13.7	5.7	/
Cc1nc2ccc(S(=O)(=O)NCC(=O)NC(C)c3ccccc3)cc2s1 (configuration not stated)	4.1	-2.1	-0.1	-96.6*	-2.8	0.1
Fc1ccc(-c2csc(Nc3ccccn3)n2)cc1	/	/	0.4	/	5.9	/
Cc1ccc2nc3c(cc(C(=O)NCc4ccco4)c(=N)n3C3CCCC3)c(=O)n2c1	/	/	8.7	/	186.8*	/
N#Cc1cc(S(=O)(=O)c2ccc(Cl)cc2)c(N)[nH]c1=O	10.6*	8.2	0.4	40.7	11.5	16.2
CCOc1cc(/C=N/NC(=O)C(O)(c2ccccc2)c2ccccc2)ccc1OC(=O)c1ccco1	/	/	-0.2	21.9	6.1	/
Cc1nc2ccc(NC(=S)N3CCN(c4ccccn4)CC3)cc2nc1C	9.0*	-8.2	1.8	2.9	-5.1	-15.8
SMILES	Wee1 stabilizer	Runt-CBFb FRET	proKLK7 act	AI-2 QS modul	RanGTP-Impb inh	Runt-SMMHC FRET
COC(=O)c1ccc(-c2sc3nc(N4CCOCC4)c4c(c3c2N)CCCC4)o1	1.5	6.0	-5.9	22.0	10.3	-0.7
CN1Cc2c(N3CCOCC3)nc(SCc3ccccc3)c(C#N)c2CC1(C)C	0.2	46.7	0.4	8.0	26.5*	62.5*
CN1OC[C@@H]2CN3C(=Nc4cc(C(F)(F)F)cc(C(F)(F)F)c4)Sc4ccccc4[C@@H]3C[C@@H]21	/	/	0.8	/	/	/
Cc1cccn2c(=O)c(C=O)c(Sc3ncccn3)nc12	-0.4	13.1	5.3	17.0	4.7	19.9
O=c1[nH]c2ccccc2nc1/C=C/c1ccc(Cl)cc1	-4.0	-32.3	-1.1	52.2	22.7*	37.3
CCc1c(C)c(C#N)c2nc3ccccc3n2c1NCc1ccccn1	-3.8	31.8	1.8	24.1	12.0	65.3*
Cc1cc(C(=O)NNC(=O)c2ccc(Cl)c(S(N)(=O)=O)c2)c(C)o1	/	/	0.5	/	/	/
CCCc1nc2ccc(NC(=O)NCCC(=O)OCC)cc2c(=O)n1Cc1cccc(Cl)c1	16.7*	-9.8	0.2	23.0	?	-50.1
CCC1(c2ccc(F)cc2)NC(=O)N(CC(=O)NCc2ccc(F)cc2)C1=O (configuration not stated)	/	/	0.1	-38.7	4.0	/
O=C(CCSc1ccccc1)Nc1ccc(S(=O)(=O)Nc2ncccn2)cc1	2.0	0.9	0.0	-79.2*	0.4	-0.9
CO[C@@]1(NC(=O)Cc2cccs2)C(=O)N2C(C(=O)O)=C(COC(N)=O)CS[C@@H]21	10.0*	2.1	0.8	24.1	4.4	0.8
CC(C(=O)Nc1ccc(S(=O)(=O)N2CCOCC2)cc1)N1C(=O)C2CC=CCC2C1=O (configuration not stated)	0.4	0.2	-0.1	4.0	-5.5	-1.0
N#Cc1c(N)sc2c1CCN(CCc1ccccc1)C2	-3.2	104.6*	-0.4	28.7	46.4*	87.6*
Cc1ccc(-c2nn(-c3ccccc3)cc2C(=O)NCC2CCCO2)cc1 (configuration not stated)	/	/	0.5	12.7	-0.7	/
CC(=O)Nc1nc2nc(-c3ccccc3)cc(-c3ccccc3)n2n1	1.4	-3.1	3.0	3.9	2.1	-5.8
CCN(C(=O)COC(=O)CCCOc1ccc(Cl)cc1C)c1c(N)n(Cc2ccccc2)c(=O)[nH]c1=O	/	/	-0.1	/	/	/
CCCCn1c(=O)cc(C)n(-c2ccccc2)c1=O	/	/	0.1	16.6	-2.2	/
COc1ccc(NS(=O)(=O)c2ccc(NC(=O)c3ccccc3)cc2)nn1	10.8*	-0.2	0.7	11.3	4.2	2.6
N#C/C(=C\c1c(N2CCN(c3ccccc3)CC2)nc2ccccn2c1=O)C(N)=O	/	/	10.7	7.2	0.2	/
Nc1nc(Cl)nc2c1ncn2[C@H]1C[C@H](O)[C@@H](CO)O1	-1.7	-3.0	0.6	-157.9*	-0.9	-1.7
Nc1nc(SCC(=O)Nc2ccc(S(N)(=O)=O)cc2)n[nH]1	2.0	-2.0	-0.3	21.8	3.6	1.0
COc1ccc(C(=O)NC(C)c2ccc(-n3ccnc3)cc2)cc1[N+](=O)[O-] (configuration not stated)	/	/	-0.8	11.3	-1.5	/
Cc1ccc(C(=O)N2CCCN(c3nc4cc5c(cc4cc3C#N)OCO5)CC2)cc1	/	/	-4.0	3.8	113.0*	/
CCN(C(=O)CN1C(=O)NC2(CCCC2)C1=O)c1nc2c(C)cccc2s1	/	/	0.0	/	/	/
